Test results taken from ChEMBL document CHEMBL4020827, “Targeting Multiple Effector Pathways in Pancreatic Ductal Adenocarcinoma with a G-Quadruplex-Binding Small Molecule” (J Med Chem, 2018).

How the values were obtained:
[1] = tested on: PANC-1; experiment: Effect on SHANK2 gene expression in human PANC1 cells at 400 nM after 6 hrs by RNA sequence analysis relative to control; assay type: functional
Summary of the method: (§1)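 RNA-seq: cells seeded overnight in 60 mm plates (PANC-1 0.35 x 10^6, MIA PaCa-2 1.5 x 10^6 cells/well), then exposed to 400 nM compound for 6 or 24 h against untreated controls. Cell lines mycoplasma-free by RNA-capture ELISA and STR-profiled. Differentially expressed genes called at FDR < 0.1.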

[2] = tested on: MIA PaCa-2; experiment: Effect on PCK2 gene expression in human MIAPaCa2 cells at 400 nM after 6 hrs by RNA sequence analysis relative to control; assay type: functional
[3] = tested on: PANC-1; experiment: Effect on PIK3R2 gene expression in human PANC1 cells at 400 nM after 6 hrs by RNA sequence analysis relative to control; assay type: functional
[4] = Drug uptake in tumor at flank region of CD-1 nude mouse xenografted with human MIAPaCa2 cells at 15 mg/kg, iv measured after 4 hrs; assay type: ADME, organism-based, Neoplasm; conditions: in vivo
[5] = organism: Homo sapiens; experiment: Stabilization of G-quadruplex DNA in human PANC1 cells assessed as increase in 53BP1 foci at 400 nM after 24 hrs by FITC/Cy5/DAPI staining based immunofluorescence assay relative to control; assay type: cell-based
Summary of the method: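 PANC-1 cells (8 x10^4 on coverslips) treated 24 h at 37 °C, or left untreated. Fixed in 4% paraformaldehyde, permeabilized with 0.1% Triton X-100, blocked in 2% milk. Stained with BG4 (20 nM), anti-FLAG and anti-53BP1, then Alexa-488/647 secondaries with DAPI. Deconvolved 100x z-stacks, 50-100 nuclei per replicate, three biological replicates; nuclear foci counted.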

[6] = tested on: MIA PaCa-2; experiment: Antitumor activity against human MIAPaCa2 cells xenografted in CD-1 nude mouse assessed as tumor growth inhibition administered twice weekly for 4 weeks; assay type: functional, cell-based
Summary of the method: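 Female CD-1 nude mice (2-3 months, 20−25 g) given 5 x 10^6 MIA PaCa-2 cells s.c. in right flank in RPMI + Matrigel; dosing began once tumors were established (~13 days, mean 0.05 cm3). Groups of eight received IV doses in saline, twice weekly for 28 days (8 doses), against a saline group. Tumors measured by calliper (length × width × height × π/6) every 3−4 days, to day 62; Student's t test.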

[7] = Binding affinity to 5'-FAM/3'-TAMRA labeled KRAS32 promoter G-quadruplex DNA (unknown origin) assessed as change in melting temperature at 1 uM by FRET assay
Summary of the method: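 FRET melting of FAM/TAMRA dual-labelled promoter G4 oligonucleotides, 400 nM, annealed at 95 °C for 10 min in 60 mM potassium cacodylate (pH 7.4) then cooled to RT. Ligand at 1 μM in solution with 50 mM K+. Fluorescence (ex 450–495, em 515–545 nm) read every 0.5 °C over 30–100 °C with a 30 sec hold per step. ΔTm from curve fitting; triplicate measurements.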

[8] = tested on: PANC-1; experiment: Effect on IQSEC1 gene expression in human PANC1 cells at 400 nM after 24 hrs by RNA sequence analysis relative to control; assay type: functional
Summary of the method: (§2)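 PANC-1 (0.35 x 10^6) or MIA PaCa-2 (1.5 x 10^6) cells seeded overnight in 60 mm plates, then exposed to 400 nM compound for 6 or 24 h; untreated cells as controls. Cells were mycoplasma-free and STR-certified. Differential expression by RNA-seq, called at FDR < 0.1.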

[9] = tested on: PANC-1; experiment: Effect on MAPK12 gene expression in human PANC1 cells at 400 nM after 24 hrs by RNA sequence analysis relative to control; assay type: functional
[10] = tested on: PANC-1; experiment: Effect on TP73 gene expression in human PANC1 cells at 400 nM after 24 hrs by RNA sequence analysis relative to control; assay type: functional; summary of the method: as §1
[11] = tested on: PANC-1; experiment: Effect on SHC2 gene expression in human PANC1 cells at 400 nM after 24 hrs by RNA sequence analysis relative to control; assay type: functional; summary of the method: as §1
[12] = tested on: PANC-1; experiment: Effect on IGF2 gene expression in human PANC1 cells at 400 nM after 6 hrs by RNA sequence analysis relative to control; assay type: functional; summary of the method: as §2
[13] = tested on: PANC-1; experiment: Growth inhibition of human PANC1 cells after 96 hrs by SRB assay; assay type: functional, cell-based; conditions: PANC-1, 96 h
[14] = tested on: PANC-1; experiment: Effect on GLI2 gene expression in human PANC1 cells at 400 nM after 6 hrs by RNA sequence analysis relative to control; assay type: functional; summary of the method: as §2
[15] = tested on: MIA PaCa-2; experiment: Effect on TEAD3 gene expression in human MIAPaCa2 cells at 400 nM after 24 hrs by RNA sequence analysis relative to control; assay type: functional; summary of the method: as §1
[16] = tested on: MIA PaCa-2; experiment: Effect on FASN gene expression in human MIAPaCa2 cells at 400 nM after 24 hrs by RNA sequence analysis relative to control; assay type: functional; summary of the method: as §2
[17] = tested on: MIA PaCa-2; experiment: Effect on MAPK12 gene expression in human MIAPaCa2 cells at 400 nM after 24 hrs by RNA sequence analysis relative to control; assay type: functional
[18] = tested on: PANC-1; experiment: Effect on RPTOR gene expression in human PANC1 cells at 400 nM after 6 hrs by RNA sequence analysis relative to control; assay type: functional; summary of the method: as §1
[19] = tested on: PANC-1; experiment: Effect on GLI4 gene expression in human PANC1 cells at 400 nM after 6 hrs by RNA sequence analysis relative to control; assay type: functional; summary of the method: as §2
[20] = tested on: MIA PaCa-2; experiment: Effect on RPTOR gene expression in human MIAPaCa2 cells at 400 nM after 6 hrs by RNA sequence analysis relative to control; assay type: functional; summary of the method: as §1
[21] = tested on: MIA PaCa-2; experiment: Effect on GLI2 gene expression in human MIAPaCa2 cells at 400 nM after 6 hrs by RNA sequence analysis relative to control; assay type: functional; summary of the method: as §2
[22] = tested on: Mus musculus; experiment: Nephrotoxicity in CD-1 nude mouse xenografted with human MIAPaCa2 cells at 15 mg/kg, iv administered twice weekly for 4 weeks by hematoxylin and eosin staining based assay; assay type: toxicity, organism-based; conditions: in vivo, 672 h
[23] = tested on: PANC-1; experiment: Effect on MAPK11 gene expression in human PANC1 cells at 400 nM after 6 hrs by RNA sequence analysis relative to control; assay type: functional
[24] = tested on: PANC-1; experiment: Effect on PRDM16 gene expression in human PANC1 cells at 400 nM after 6 hrs by RNA sequence analysis relative to control; assay type: functional
[25] = organism: Homo sapiens; experiment: Stabilization of G-quadruplex DNA in human PANC1 cells assessed as induction of DNA damage at G4 site by measuring increase in colocalization of BG4 and 53BP1 foci at 400 nM after 24 hrs by FITC/Cy5/DAPI staining based immunofluorescence assay relative to control; assay type: cell-based
[26] = tested on: PANC-1; experiment: Effect on MAPK9 gene expression in human PANC1 cells at 400 nM after 6 hrs by RNA sequence analysis relative to control; assay type: functional
[27] = tested on: MIA PaCa-2; experiment: Effect on PFKFB4 gene expression in human MIAPaCa2 cells at 400 nM after 24 hrs by RNA sequence analysis relative to control; assay type: functional
[28] = tested on: MIA PaCa-2; experiment: Effect on TEAD2 gene expression in human MIAPaCa2 cells at 400 nM after 24 hrs by RNA sequence analysis relative to control; assay type: functional; summary of the method: as §1
[29] = tested on: PANC-1; experiment: Effect on PIK3R3 gene expression in human PANC1 cells at 400 nM after 24 hrs by RNA sequence analysis relative to control; assay type: functional

Structure (SMILES): O=C1c2ccc3c4c(c(NCCN5CCCC5)cc(c24)C(=O)N1CCCN1CCOCC1)C(=O)N(CCCN1CCOCC1)C3=O
- log2FC [1]: -1.65
- log2FC [2]: 0.26
- log2FC [3]: -0.45
- Drug uptake [4]: Active
- fold change (FC) [5]: 2
- TGI [6]: Dose-dependent effect
- ΔTm [7]: 9.6 °C
- log2FC [8]: -0.5
- log2FC [9]: -1.44
- log2FC [10]: -0.99
- log2FC [11]: -1.47
- log2FC [12]: -1.15
- IC50 [13]: 18 nM
- log2FC [14]: -0.67
- log2FC [15]: -0.66
- log2FC [16]: -0.54
- log2FC [17]: -1.23
- log2FC [18]: -0.8
- log2FC [19]: -1.26
- log2FC [20]: -1.41
- log2FC [21]: -1.17
- Activity [22]: Non-Toxic
- log2FC [23]: -0.38
- log2FC [24]: -2.4
- Activity [25]: 50%
- log2FC [26]: -0.28
- log2FC [27]: -0.93
- log2FC [28]: -0.91
- log2FC [29]: -0.54
